These results are taken from ChEMBL document CHEMBL4477176, “Cyclopenta[b]benzofuran and Secodammarane Derivatives from the Stems of Aglaia stellatopilosa” (2016).

As usually defined, the GI50 is the concentration at which growth is held to half of that of the control.

pEC50: −log10 of the molar value. Active and inactive are the calls of the source. The calls are words filed in the database; no cut-off is given here. Some results are limits rather than exact numbers.

The test system of test [1] is Malassezia furfur. As to the kind of experiment: Antimicrobial activity against Pityrosporum ovale CCUG 24229 assessed as growth inhibition at 25 to 200 uM incubated for 24 hrs by microtiter plate based assay. Format: functional. The essentials:
(§1)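 Yeasts grown in Sabouraud dextrose broth; inoculum 1 × 10^6 cells/mL. Samples dissolved in DMSO at 200 μM and 2-fold diluted down to 25 μM in 96-well plates. Incubated at 28 °C for 24 h. OD600 read before and after incubation. MIC taken as the lowest concentration giving ≥90% growth reduction. Three replicates.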

Test [2] relates to Staphylococcus aureus. Briefly: Antibacterial activity against Staphylococcus aureus NBRC 12732 assessed as growth inhibition at 25 to 200 uM incubated for 24 hrs by microtiter plate based assay. It is filed as functional. The essentials:
(§2)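 Bacteria grown in Luria–Bertani broth; inoculum from fresh culture, serially diluted to 1 × 10^5 cells/mL. Samples dissolved in DMSO at 200 μM and serially 2-fold diluted down to 25 μM in 96-well plates. Incubated at 28 °C for 24 h. OD600 read before and after incubation. MIC taken as the lowest concentration giving ≥90% growth reduction. Triplicates.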

The subject of test [3] is Pseudomonas aeruginosa. Briefly: Antibacterial activity against Pseudomonas aeruginosa NBRC 12689 assessed as growth inhibition at 25 to 200 uM incubated for 24 hrs by microtiter plate based assay. It is filed as functional, organism-based. A digest of the protocol: as §2
In test [4] the test system is Micrococcus luteus. As to the kind of experiment: Antibacterial activity against Micrococcus luteus NBRC 12708 assessed as growth inhibition at 25 to 200 uM incubated for 24 hrs by microtiter plate based assay. Format: functional, organism-based. A digest of the protocol: as §2
For test [5], the system named is Escherichia coli. Briefly: Antibacterial activity against Escherichia coli NBRC 3301 assessed as growth inhibition at 25 to 200 uM incubated for 24 hrs by microtiter plate based assay. It is filed as functional, organism-based. A digest of the protocol:
as §2

For test [6], the system named is Bacillus subtilis. Briefly: Antibacterial activity against Bacillus subtilis NBRC 3134 assessed as growth inhibition at 25 to 200 uM incubated for 24 hrs by microtiter plate based assay. Format: functional. The essentials: as §2
Test [7] deals with Rhodotorula glutinis. Briefly: Antimicrobial activity against Rhodotorula glutinis NBRC 1125 assessed as growth inhibition at 25 to 200 uM incubated for 24 hrs by microtiter plate based assay. Format: functional, organism-based. The essentials: as §1
Test [8] has as its system NCI-H460. Briefly: Cytotoxicity against human NCI-H460 cells assessed as growth inhibition by SRB assay. It is filed as functional.
The test system of test [9] is HT-29. Briefly: Cytotoxicity against human HT-29 cells assessed as growth inhibition by SRB assay. It is filed as functional. As to conditions: read-out: ED50 (the source's name). (In general: In SRB staining, fixed cells bind dye roughly in proportion to their protein.)
In test [10] the test system is MCF7. As to the kind of experiment: Cytotoxicity against human MCF7 cells assessed as growth inhibition by SRB assay. Format: functional.
Test [11] has as its system Saccharomyces cerevisiae. As to the kind of experiment: Antimicrobial activity against Saccharomyces cerevisiae ATCC 9763 assessed as growth inhibition at 25 to 200 uM incubated for 24 hrs by microtiter plate based assay. It is filed as functional, organism-based. A digest of the protocol:
as §1

Test [12] has as its system Porphyromonas gingivalis. Briefly: Antibacterial activity against Porphyromonas gingivalis CCUG 25893 assessed as growth inhibition at 25 to 200 uM incubated for 24 hrs by microtiter plate based assay. Format: functional. A digest of the protocol:
as §2

The test system of test [13] is Aspergillus niger. Briefly: Antifungal activity against Aspergillus niger NBRC 4066 assessed as growth inhibition at 25 to 200 uM incubated for 48 hrs by microtiter plate based assay. It is filed as functional. A digest of the protocol: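 Aspergillus niger grown in Sabouraud dextrose broth; inoculum 1 × 10^6 cells/mL. Samples dissolved in DMSO at 200 μM and 2-fold diluted down to 25 μM in 96-well plates. Incubated at 28 °C for 48 h. OD600 read before and after incubation. MIC taken as the lowest concentration giving ≥90% inhibition. Three replicates.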

The subject of test [14] is Bacillus subtilis. As to the kind of experiment: Antibacterial activity against Bacillus subtilis NBRC 3134 assessed as growth inhibition at 20 uM incubated for 24 hrs by microtiter plate based assay. Format: functional. The note with it: NBRC 3134, 24 h, read-out: GI.
Test [15] deals with Staphylococcus aureus. As to the kind of experiment: Antibacterial activity against Staphylococcus aureus NBRC 12732 assessed as growth inhibition at 80 uM incubated for 24 hrs by microtiter plate based assay. It is filed as functional. The note with it: NBRC 12732, 24 h, read-out: GI.

Consider `COC(=O)C(C)(C)[C@@H]1CC[C@]2(C)[C@H](CC[C@@H]3[C@@H]([C@]4(C)CC[C@H](C(C)(C)O)O4)CC[C@]32C)[C@@]1(C)/C=C/NC=O`, for which the “growth inhibition (GI)” value in test [1], in [2], in [3], in test [4], in [5] and in [6] was “inactive” in each case. For the same compound, the “growth inhibition (GI)” value in test [7], in test [11], in test [12] and in test [13] was “inactive” throughout. In addition, the GI50 in test [8] and in [10] was greater than 10 µM in each case. Moreover, in test [9], the pEC50 is less than 5.00.
Regarding `C=C(C)[C@@H]1CC[C@]2(C)[C@H](CC[C@@H]3[C@@H]([C@](C)(O)CC[C@@H](O)C(C)(C)O)CC[C@]32C)[C@@]1(C)CCC(=O)OC`, the “growth inhibition (GI)” value in test [1], in [3], in test [4], in [5], in test [7] and in [11] was “inactive” in each case. For the same compound, the “growth inhibition (GI)” value in test [2] was “>=90%”; in [6], “>=90%”; in [12] it was 60 - 89%; in test [13] it was 60 - 89%. Also, the inhibition of growth at 20 µM in test [14] was no less than 90%. In addition, in test [15], the inhibition of growth at 80 µM is no less than 90%. Further, the GI50 in [8] and in test [10] was greater than 10 µM each time. Further, in test [9], the pEC50 was less than 5.00.
Turning to `COC(=O)C(C)(C)[C@@H]1CC[C@]2(C)[C@H](CC[C@@H]3[C@@H]([C@](C)(O)CC[C@@H](O)C(C)(C)O)CC[C@]32C)[C@@]1(C)/C=C/NC=O`, the “growth inhibition (GI)” value in test [1] and in test [12] was 60 - 89% each time. The “growth inhibition (GI)” value in test [2], in test [3], in [4], in test [5], in test [6] and in [7] was “inactive” in each case. Moreover, the “growth inhibition (GI)” value in test [11] and in test [13] was “inactive” throughout. The GI50 in [8] and in [10] was greater than 10 µM in each case. Further, the pEC50 in test [9] is less than 5.00.
As for `COC(=O)C(C)(C)[C@@H]1CC[C@]2(C)[C@H](CC[C@@H]3[C@@H]([C@](C)(O)CC[C@@H](O)C(C)(C)O)CC[C@]32C)[C@@]1(C)CC=O`, the “growth inhibition (GI)” value in test [1], in test [3], in test [4], in [5], in test [6] and in test [7] was “inactive” each time. Besides, the “growth inhibition (GI)” value in test [11], in test [12] and in test [13] was “inactive” throughout. For the same compound, the “growth inhibition (GI)” value in test [2] is 60 - 89%. Moreover, the concentration for 50% growth inhibition (GI50) in test [8] and in test [10] was greater than 10 µM in each case. For the same compound, the pEC50 in test [9] was less than 5.00.
For `COC(=O)C(C)(C)[C@@H]1CC[C@]2(C)[C@H](CC[C@@H]3[C@@H]([C@](C)(O)CC[C@@H](O)C(C)(C)O)CC[C@]32C)[C@@]1(C)CC(=O)O`, the “growth inhibition (GI)” value in [1], in test [2], in test [3], in test [4], in [5] and in test [6] was “inactive” in each case. Also, the “growth inhibition (GI)” value in [7], in [11], in test [12] and in [13] was “inactive” throughout. For the same compound, the GI50 in test [8] and in test [10] was greater than 10 µM throughout. In addition, the pEC50 in test [9] is less than 5.00.
